Laboratory results from article PMC6045484 (ACS Omega, 2018).
≈ marks a conversion by molar mass, not a printed value.

Tests used:
P. falciparum (D6) = assay: in vitro antimalarial activity, plasmodial LDH; format: cell-based, Plasmodium falciparum; settings: Plasmodium falciparum, D6, 72 h, read-out: P. falciparum (D6) IC50
[1] = tested on: L. donovani promastigotes; assay: in vitro antileishmanial activity, alamarBlue assay; format: cell-based, Leishmania donovani; settings: Leishmania donovani, 48 h; for IC50: read-out: L. donovani IC50, promastigotes, 48 h; for IC90: read-out: L. donovani IC90, promastigotes, 48 h
C. neoformans ATCC90113 = assay: in vitro antifungal activity; format: cell-based, Cryptococcus neoformans; settings: Cryptococcus neoformans; for IC50: ATCC90113, read-out: C. neoformans IC50; for MFC: ATCC90113, read-out: C. neoformans MFC; for MIC: ATCC90113, read-out: C. neoformans MIC
Summary of the method: (§1)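 Modified NCCLS broth method in Sabouraud dextrose. Inoculum set by OD630 to 1.5 × 10^3 CFU/mL. Test compound serially diluted in 20% DMSO/saline, duplicate wells, up to 20 μg/mL. Incubated 70–74 h at 35 °C; 530 nm read before and after. IC50 is 50% growth inhibition; MIC is no detectable growth. MFC from clear wells subcultured on agar. Amphotericin B control.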

[2] = tested on: M. intracellulare (ATCC23068); assay: in vitro antibacterial activity, modified alamarBlue procedure; format: cell-based, Mycobacterium intracellulare; settings: Mycobacterium intracellulare; for IC50: ATCC23068, read-out: IC50 (concentration that affords 50% growth inhibition), M. intracellulare; for MBC: ATCC23068, read-out: MBC (minimum bactericidal concentration), M. intracellulare; for MIC: ATCC23068, read-out: MIC, M. intracellulare
Summary of the method: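 Modified alamarBlue microplate method. Test compound serially diluted in 20% DMSO/saline, duplicate wells, up to 20 μg/mL. Inoculum 2.0 × 10^6 CFU/mL in Middlebrook 7H9 with OADC, pH 7.3, containing 5% alamarBlue. Incubated 70–74 h at 37 °C, 10% CO2; fluorescence 544ex/590em read before and after. MIC: no blue-to-pink change. MBC by subculturing blue wells on agar. Ciprofloxacin control.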

C. albicans ATCC90028 = assay: in vitro antifungal activity; format: cell-based, Candida albicans; settings: Candida albicans; for IC50: ATCC90028, read-out: C. albicans IC50; for MFC: ATCC90028, read-out: C. albicans MFC; for MIC: ATCC90028, read-out: C. albicans MIC
Summary of the method: as §1

SA (ATCC29213) = assay: in vitro antibacterial activity; format: cell-based; settings: Staphylococcus aureus; for IC50: ATCC29213, read-out: IC50 (concentration that affords 50% growth inhibition), SA; for MBC: ATCC29213, read-out: MBC (minimum bactericidal concentration), SA; for MIC: ATCC29213, read-out: MIC, SA
Summary of the method: (§2)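 Test compound serially diluted in 20% DMSO/saline and plated in duplicate, up to 20 μg/mL. Inoculum in cation-adjusted Mueller–Hinton broth, pH 7.3, set by OD630 to 5 × 10^5 CFU/mL. Incubated 16–20 h at 35 °C; 530 nm read before and after. IC50 is 50% growth inhibition; MIC is no detectable growth. MBC from clear wells subcultured on agar. Ciprofloxacin control.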

P. falciparum (W2) = assay: in vitro antimalarial activity, plasmodial LDH; format: cell-based, Plasmodium falciparum; settings: Plasmodium falciparum, W2, 72 h, read-out: P. falciparum (W2) IC50, CQ-resistant W2 strain, 72 h
Summary of the method: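 P. falciparum-infected erythrocytes (2% parasitemia, 2% hematocrit) in RPMI 1640 with 10% human serum and 60 μg/mL amikacin. Exposed to test compound dilutions for 72 h at 37 °C under 90% N2/5% O2/5% CO2. LDH measured with Malstat reagent (30 min, room temperature), then NBT/PES for 1 h in the dark, stopped with 5% acetic acid, read at 650 nm. IC50 from dose-response curves.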

A. fumigatus ATCC 90906 = assay: in vitro antifungal activity; format: cell-based, Aspergillus fumigatus; settings: Aspergillus fumigatus; for IC50: ATCC90906, read-out: A. fumigatus IC50; for MFC: ATCC90906, read-out: A. fumigatus MFC; for MIC: ATCC90906, read-out: A. fumigatus MIC
Summary of the method: as §1

[3] = tested on: SK-MEL, KB, BT-549, SK-OV-3, VERO and LLC-PK1 cells; assay: cytotoxicity, neutral red uptake assay; format: cell-based, mammalian; settings: highest test concentration 4760 ng/mL
Summary of the method: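 Cells seeded at 25 000/well and allowed 24 h to reach confluence. Test compound was then added and incubated 48 h. Viable cells were counted by a modified neutral red uptake method. The panel was four human cancer lines and two noncancerous mammalian kidney lines. Doxorubicin served as positive control and DMSO as negative control.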

MRSA (ATCC33591) = assay: in vitro antibacterial activity; format: cell-based, methicillin-resistant Staphylococcus aureus; settings: Staphylococcus aureus, ATCC33591|MRSA, read-out: MIC, MRSA
Summary of the method: as §2

Compound | IC50 (P. falciparum (D6)) | IC50 [1] | IC90 [1] | IC50 (C. neoformans ATCC90113) | MFC (C. neoformans ATCC90113) | MIC (C. neoformans ATCC90113) | IC50 [2] | MBC [2] | MIC [2] | IC50 (C. albicans ATCC90028) | MFC (C. albicans ATCC90028) | MIC (C. albicans ATCC90028) | IC50 (SA (ATCC29213)) | MBC (SA (ATCC29213)) | MIC (SA (ATCC29213)) | IC50 (P. falciparum (W2)) | IC50 (A. fumigatus ATCC 90906) | MFC (A. fumigatus ATCC 90906) | MIC (A. fumigatus ATCC 90906) | cytotoxicity CTX [3] | further results
CCCCCCOc1c(OC)cc(NC(C)CCCNC(=O)C(N)Cc2cnc[nH]2)c2nc(C(C)(C)C)ccc12 (stereo not drawn) [compound 105, 2-Amino-N-(4-(2-tert-butyl-5-(hexyloxy)-6-methoxyquinolin-8-ylamino)pentyl)-3-(1H-imidazole-5-yl)propanamide] | 2.4 µg/mL (≈ 4.34 µM) | 3.5 µg/mL (≈ 6.33 µM) | 7 µg/mL (≈ 12.7 µM) | > 20 µg/mL | > 20 µg/mL | > 20 µg/mL | 5.94 µg/mL (≈ 10.7 µM) | 10 µg/mL (≈ 18.1 µM) | 10 µg/mL (≈ 18.1 µM) | 19.4 µg/mL (≈ 35.1 µM) | > 20 µg/mL | > 20 µg/mL | 2.79 µg/mL (≈ 5.05 µM) | 10 µg/mL (≈ 18.1 µM) | 5 µg/mL (≈ 9.05 µM) | 1.7 µg/mL (≈ 3.08 µM) | > 20 µg/mL | > 20 µg/mL | > 20 µg/mL | NC (NC, not cytotoxic up to 4760 ng/mL (4.76 μg/mL)) | MIC (MRSA (ATCC33591)): 10 µg/mL (≈ 18.1 µM)
CCCCCCOc1c(OC)cc(NC(C)CCCNC(=O)C(N)Cc2ccccc2)c2nc(C(C)(C)C)ccc12 (stereo not drawn) [compound 106, 2-Amino-N-(4-(2-tert-butyl-5-(hexyloxy)-6-methoxyquinolin-8-ylamino)pentyl)-3-phenylpropanamide] | > 4.76 µg/mL | 9.89 µg/mL (≈ 17.6 µM) | > 40 µg/mL | 9.83 µg/mL (≈ 17.5 µM) | 20 µg/mL (≈ 35.5 µM) | 20 µg/mL (≈ 35.5 µM) | 18.1 µg/mL (≈ 32.1 µM) | > 20 µg/mL | > 20 µg/mL | > 20 µg/mL | > 20 µg/mL | > 20 µg/mL | 10.7 µg/mL (≈ 19 µM) | > 20 µg/mL | 20 µg/mL (≈ 35.5 µM) | > 4.76 µg/mL | > 20 µg/mL | > 20 µg/mL | > 20 µg/mL | NC (NC, not cytotoxic up to 4760 ng/mL (4.76 μg/mL)) | MIC (MRSA (ATCC33591)): 20 µg/mL (≈ 35.5 µM)
CCCCCCOc1c(OC)cc(NC(C)CCCNC(=O)C(C)N)c2nc(C(C)(C)C)ccc12 (stereo not drawn) [compound 107, 2-Amino-N-(4-(2-tert-butyl-5-(hexyloxy)-6-methoxyquinolin-8-ylamino)pentyl)-propanamide] | > 4.76 µg/mL | 17.1 µg/mL (≈ 35.2 µM) | 37.3 µg/mL (≈ 76.7 µM) | > 20 µg/mL | > 20 µg/mL | > 20 µg/mL | > 20 µg/mL | > 20 µg/mL | > 20 µg/mL | > 20 µg/mL | > 20 µg/mL | > 20 µg/mL | > 20 µg/mL | > 20 µg/mL | > 20 µg/mL | > 4.76 µg/mL | > 20 µg/mL | > 20 µg/mL | > 20 µg/mL | NC (NC, not cytotoxic up to 4760 ng/mL (4.76 μg/mL)) | MIC (MRSA (ATCC33591)): > 20 µg/mL
CCCCCCOc1c(OC)cc(NC(C)CCCNC(=O)C(N)Cc2cc3ccccc3[nH]2)c2nc(C(C)(C)C)ccc12 (stereo not drawn) [compound 108, 2-Amino-N-(4-(2-tert-butyl-5-(hexyloxy)-6-methoxyquinolin-8-ylamino)pentyl)-3-(1H-indol-2-yl)propanamide] | > 4.76 µg/mL | 19.1 µg/mL (≈ 31.7 µM) | > 40 µg/mL | 5.09 µg/mL (≈ 8.46 µM) | 10 µg/mL (≈ 16.6 µM) | 10 µg/mL (≈ 16.6 µM) | 12.7 µg/mL (≈ 21.2 µM) | 20 µg/mL (≈ 33.2 µM) | 20 µg/mL (≈ 33.2 µM) | > 20 µg/mL | > 20 µg/mL | > 20 µg/mL | 4.98 µg/mL (≈ 8.27 µM) | > 20 µg/mL | 10 µg/mL (≈ 16.6 µM) | > 4.76 µg/mL | > 20 µg/mL | > 20 µg/mL | > 20 µg/mL | NC (NC, not cytotoxic up to 4760 ng/mL (4.76 μg/mL)) | MIC (MRSA (ATCC33591)): 10 µg/mL (≈ 16.6 µM)
